The nature of assay [1]: Her2 expression decrease, cell viability multiplex – SKBR3 breast tumor cells, AlphaScreen, ATP viability, primary screen (AID 461;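 active = Her2 level under about 52% in both replicate screens, with viability over 70% of control, limit read from the data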;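 as to Her2 level: lower value means less Her2 protein in the cells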;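 as to viability: percent of carrier control wells set as 100% viability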). The following applies: SKBR3 Her2 protein level, 18-24 h, measured here: SKBR3 viability, ATP luminescence, at 10 µM. (In Alpha technology, singlet oxygen from a donor bead excites a nearby acceptor bead.)
Assay [2] addresses Receptor tyrosine-protein kinase erbB-2 (Homo sapiens) (UniProt P04626). The assay is described as above. As to conditions: 18-24 h, at 10 µM, stronger effect = lower value.
A short description of assay [3]: reduced viability of SK-BR-3 breast cancer cells – cell-based, 24 h, human, pilot screen (AID 572;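 active = viability at or below 10% of carrier control in both of two separate runs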;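 also: compound exposure lasted between 18 and 24 h rather than exactly 24 h; 100% = carrier-treated control wells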). The following applies: SK-BR-3 viability, CellTiter-Glo luminescence, at 10 µM, stronger effect = lower value. In general terms: ATP-based viability assays read luminescence as a measure of living cells.
The nature of assay [4]: HUVEC growth inhibition – cell-based, human, primary screen (AID 575;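 active = viability at or below 30% in both replicate assays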;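 also: 100% = median of untreated cell wells with 0.1% DMSO on each plate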). The following applies: HUVEC proliferation, CellTiter-Glo luminescence, 72 h; at 10 µM; stronger effect = lower value. The procedure, abridged: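 material = primary HUVEC, no more than 12 passages | input = 1250 cells per well | controls = vehicle and MePR control wells | measured by = CTG luminescence | times = 72 h compound incubation | format = collagen-coated 384-well format | read-out = % viability vs DMSO wells | doses = single 10 µM dose, 0.1% DMSO, from 5x medium stock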

The nature of assay [5]: H69AR cell proliferation blockers – human, duplicate replicates, primary screen (AID 580).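 Also: 100% = mean luminescence of untreated wells and 0% = no signal.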 The following applies: H69AR lung tumor cells viability, ATP luminescence, 72 h; at 10 µM; stronger effect = lower value.
A short description of assay [6]: MRP1 drug-resistance reversers in H69AR cells – cell-based, doxorubicin co-treatment, pilot screen (AID 601;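 active = viability loss from added drug above about 55%, and viability with drug at most 40%, in both replicates, limit read from the data, passing the limit was not always enough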). The following applies: CellTiter-Glo, 72 h, at 10 µM; for differential viability (reversal): stronger effect = higher value.
Assay [7] in a line: yeast transport mutant growth inhibition pilot in 384-well plates, post-Golgi transport modulator project (AID 636; in the data active = inhibition above about 31%). As to conditions: absorbance 615 nm, about 18 h, stronger effect = higher value.
Assay [8] in a line: growth suppression of yeast trafficking mutant, preliminary HTS, modulators of trafficking downstream of Golgi apparatus project, 1536-format plate, OD 615 nm (AID 637; in the data active = inhibition above about 30%). The following applies: yeast transport mutant growth, absorbance 615 nm, 18 h; stronger effect = higher value.
Setting [9] is: H69AR cells + 2 uM doxorubicin, measured here: viability with 2 uM doxorubicin, stronger effect = lower value.
Setting [10] is: H69AR cells, compound alone cytotoxicity.

Activity calls are given as the source filed them.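 The calls were made as follows, unless noted: active = viability at or under a set limit in both replicates, limit being median viability minus 3 SD (cut at about 48% in these data, passing the limit was not always enough); inconclusive = at or under the limit in just one replicate; inactive = at or above the limit in both replicates.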

Receptor tyrosine-protein kinase erbB-2 (Homo sapiens), sequence (P04626 whole entry, looked up): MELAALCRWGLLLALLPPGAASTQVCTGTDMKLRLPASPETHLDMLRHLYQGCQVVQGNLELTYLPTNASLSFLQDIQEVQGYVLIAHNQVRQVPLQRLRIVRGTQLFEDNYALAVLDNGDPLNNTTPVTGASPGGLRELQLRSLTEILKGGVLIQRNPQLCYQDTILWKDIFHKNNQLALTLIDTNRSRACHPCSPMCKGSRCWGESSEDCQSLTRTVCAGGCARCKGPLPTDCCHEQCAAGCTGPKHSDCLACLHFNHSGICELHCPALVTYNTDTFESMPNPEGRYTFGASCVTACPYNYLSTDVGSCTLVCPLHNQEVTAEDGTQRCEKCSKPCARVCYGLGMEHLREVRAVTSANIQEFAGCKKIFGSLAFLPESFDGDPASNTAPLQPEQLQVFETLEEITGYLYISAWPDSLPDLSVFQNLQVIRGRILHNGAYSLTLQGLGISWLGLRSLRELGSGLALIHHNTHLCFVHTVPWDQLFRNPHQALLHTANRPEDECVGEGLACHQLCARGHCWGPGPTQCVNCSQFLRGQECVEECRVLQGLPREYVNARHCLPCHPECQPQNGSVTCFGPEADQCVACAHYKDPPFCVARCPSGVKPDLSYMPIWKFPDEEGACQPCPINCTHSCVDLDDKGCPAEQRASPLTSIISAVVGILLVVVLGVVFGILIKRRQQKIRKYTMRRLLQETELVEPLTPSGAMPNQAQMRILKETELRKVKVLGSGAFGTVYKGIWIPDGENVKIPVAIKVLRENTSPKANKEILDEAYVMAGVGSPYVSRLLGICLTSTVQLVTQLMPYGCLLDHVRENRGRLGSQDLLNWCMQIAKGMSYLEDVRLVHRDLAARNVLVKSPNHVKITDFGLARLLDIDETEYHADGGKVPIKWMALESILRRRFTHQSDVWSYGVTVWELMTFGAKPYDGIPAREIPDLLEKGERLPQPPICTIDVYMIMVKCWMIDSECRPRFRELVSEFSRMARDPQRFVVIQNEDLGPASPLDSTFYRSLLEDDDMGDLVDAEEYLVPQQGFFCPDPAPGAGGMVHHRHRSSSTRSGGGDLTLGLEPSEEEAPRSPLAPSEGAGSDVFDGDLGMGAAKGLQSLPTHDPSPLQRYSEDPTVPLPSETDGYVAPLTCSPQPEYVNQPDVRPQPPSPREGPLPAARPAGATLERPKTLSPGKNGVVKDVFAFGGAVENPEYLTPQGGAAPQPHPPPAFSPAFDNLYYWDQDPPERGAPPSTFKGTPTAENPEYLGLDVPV

As a reminder, the viability is a read-out of living cells in per cent, often relative to untreated cells. Broadly, the inhibition is the relative decrease from the control value, in per cent. For `Cc1cc(C)n(-c2nnc(C)n2/N=C/c2ccccc2F)n1`, the viability in assay [1] is 94%; in assay [3] it was 94% (inactive); in assay [4], 110% (inactive); in assay [5], 98.3% (inactive); in assay [6] (setting [9]) it was 84.9%; in assay [6] (setting [10]), 98.3%. Further, the Her2 level in assay [2] is 89% (inactive). Besides, in assay [6] (H69AR cells + 2 uM doxorubicin), the differential viability (reversal) was 13.3% (inactive). Moreover, the inhibition in assay [7] was -7.07% (inactive); in assay [8], 4.59% (inactive).
For `CS(=O)(=O)C1=C(O)C(=O)N(c2ccccc2)C1c1ccccc1` (stereo not given), the viability in assay [1] is 109%; in assay [3], 109% (inactive); in assay [4] it was 104% (inactive); in assay [5], 105% (inactive); in assay [6] (setting [9]), 94.4%; in assay [6] (setting [10]) it was 105%. Further, the Her2 level in assay [2] was 106% (inactive). Further, the differential viability (reversal) in assay [6] (H69AR cells + 2 uM doxorubicin) was 10.3% (inactive). Further, the results for the inhibition in assay [7] and in assay [8] were -4.73% (inactive) and 0.33% (inactive), respectively.
For `CCOC(=O)c1ccccc1NC(=O)COC(=O)C1=COCCO1`, the viability is 98.5% in assay [1]; 98.5% (inactive) in assay [3]; 96.7% (inactive) in assay [4]; 88.7% (inactive) in assay [5]; 102% in assay [6] (setting [9]); 88.7% in assay [6] (setting [10]). Besides, the Her2 level in assay [2] is 92% (inactive). Also, the differential viability (reversal) in assay [6] (H69AR cells + 2 uM doxorubicin) was -13.3% (inactive). Moreover, the figures for the inhibition in assay [7] and in assay [8] were -5.81% (inactive) and 3% (inactive), respectively.
For `Cc1cc(C)n2nc(SCc3cc(=O)n4ccccc4n3)nc2n1`, the viability in assay [1] was 100%; in assay [3] it was 100% (inactive); in assay [4], 107% (inactive); in assay [5] it was 101% (inactive); in assay [6] (setting [9]) it was 95.3%; in assay [6] (setting [10]) it was 101%. The Her2 level in assay [2] was 72.5% (inactive). Moreover, the differential viability (reversal) in assay [6] (H69AR cells + 2 uM doxorubicin) is 5.5% (inactive). Moreover, the inhibition in assay [7] is -4.47% (inactive); in assay [8], -1% (inactive).
For the molecule `Cn1c(=N)c(S(=O)(=O)c2ccc(Cl)cc2)cc2c(=O)n3ccccc3nc21`, the viability in assay [1] was 110%; in assay [3] it was 110% (inactive); in assay [4], 85.4% (inactive); in assay [5], 83.1% (inactive); in assay [6] (setting [9]) it was 86.7%; in assay [6] (setting [10]), 83.1%. The Her2 level in assay [2] is 106% (inactive). The differential viability (reversal) in assay [6] (H69AR cells + 2 uM doxorubicin) is -3.57% (inactive). For the same molecule, the inhibition is -1.95% (inactive) in assay [7] and -1.67% (inactive) in assay [8].
With `Cn1cccc1-c1cc(C(=O)O)[nH]n1`, the viability was 129% in assay [1]; 129% (inactive) in assay [3]; 106% (inactive) in assay [4]; 93.8% (inactive) in assay [5]; 101% in assay [6] (setting [9]); 93.8% in assay [6] (setting [10]). Also, in assay [2], the Her2 level was 110% (inactive). Also, the differential viability (reversal) in assay [6] (H69AR cells + 2 uM doxorubicin) is -7.12% (inactive). Moreover, the inhibition in assay [7] is -4.61% (inactive); in assay [8], 1.64% (inactive).
Regarding `CCCc1ccc(S(=O)(=O)NCCc2ccncc2)cc1`, the viability in assay [1] is 96%; in assay [3], 96% (inactive); in assay [4] it was 85.4% (inactive); in assay [5] it was 106% (inactive); in assay [6] (setting [9]) it was 89.6%; in assay [6] (setting [10]), 106%. In addition, the Her2 level in assay [2] is 91.5% (inactive). For the same molecule, the differential viability (reversal) in assay [6] (H69AR cells + 2 uM doxorubicin) is 16.6% (inactive). Besides, the inhibition in assay [7] is -4.19% (inactive); in assay [8] it was -1.27% (inactive).
On to `CCC(=O)c1ccc(OCCN2CCOCC2)cc1`, for which the viability is 99.5% in assay [1]; 99.5% (inactive) in assay [3]; 111% (inactive) in assay [4]; 109% (inactive) in assay [5]; 92.1% in assay [6] (setting [9]); 109% in assay [6] (setting [10]). The Her2 level in assay [2] is 91.5% (inactive). Further, the differential viability (reversal) in assay [6] (H69AR cells + 2 uM doxorubicin) is 17% (inactive). Also, the inhibition in assay [7] is -5% (inactive); in assay [8], -3.87% (inactive).
Turning to `Cc1onc(-c2ccccc2)c1C(=O)Nc1ccc(S(=O)(=O)N2CCCCC2)cc1`, the viability was 95.5% in assay [1]; 95.5% (inactive) in assay [3]; 58.4% (inactive) in assay [4]; 88.9% (inactive) in assay [5]; 92.3% in assay [6] (setting [9]); 88.9% in assay [6] (setting [10]). Further, the Her2 level in assay [2] is 94.5% (inactive). The differential viability (reversal) in assay [6] (H69AR cells + 2 uM doxorubicin) is -3.39% (inactive). Also, the results for the inhibition in assay [7] and in assay [8] were -0.77% (inactive) and 1% (inactive), respectively.
`Cc1ccc(S(=O)(=O)CCc2nnc(NC(=O)c3cnccn3)s2)cc1`: the viability in assay [1] is 97.5%; in assay [3], 97.5% (inactive); in assay [4] it was 116% (inactive); in assay [5] it was 99.6% (inactive); in assay [6] (setting [9]), 97.6%; in assay [6] (setting [10]) it was 99.6%. Moreover, the Her2 level in assay [2] is 87% (inactive). In assay [6] (H69AR cells + 2 uM doxorubicin), the differential viability (reversal) is 1.94% (inactive). Moreover, the values for the inhibition in assay [7] and in assay [8] were -4.13% (inactive) and 3.93% (inactive), respectively.
As to `CCn1c(=O)cc(OCC(=O)NC2CCCCC2)c2ccccc21`, the viability in assay [1] was 86%; in assay [3], 86% (inactive); in assay [4] it was 91.5% (inactive); in assay [5] it was 87% (inactive); in assay [6] (setting [9]) it was 77.5%; in assay [6] (setting [10]) it was 87%. For the same molecule, the Her2 level in assay [2] was 98.5% (inactive). Also, the differential viability (reversal) in assay [6] (H69AR cells + 2 uM doxorubicin) is 9.56% (inactive). For the same molecule, the inhibition in assay [7] is -0.77% (inactive); in assay [8] it was 0% (inactive).
Take `O=c1[nH]c(NCc2ccco2)nnc1Cc1ccccc1Cl`: the viability in assay [1] is 96.5%; in assay [3], 96.5% (inactive); in assay [4] it was 41.2% (inactive); in assay [5] it was 13.3% (active); in assay [6] (setting [9]) it was 57.8%; in assay [6] (setting [10]), 13.3%. Besides, in assay [2], the Her2 level is 84% (inactive). In assay [6] (H69AR cells + 2 uM doxorubicin), the differential viability (reversal) is -44.5% (inactive). In addition, the inhibition in assay [7] was -7.67% (inactive); in assay [8], 4.92% (inactive).
Take `CCOC(=O)CSc1nnc(-c2ccc(S(=O)(=O)N3CCOCC3)cc2)n1-c1ccccc1`: the viability in assay [1] was 93%; in assay [3], 93% (inactive); in assay [4] it was 94.4% (inactive); in assay [5] it was 105% (inactive); in assay [6] (setting [9]), 87.7%; in assay [6] (setting [10]) it was 105%. Further, the Her2 level in assay [2] was 83.5% (inactive). Also, in assay [6] (H69AR cells + 2 uM doxorubicin), the differential viability (reversal) is 17.4% (inactive). The inhibition in assay [7] was -1.97% (inactive); in assay [8], 1.43% (inactive).
With `NC(=O)COC(=O)c1ccc(S(=O)(=O)N2CCCCCC2)cc1`, the viability in assay [1] was 93%; in assay [3] it was 93% (inactive); in assay [4], 92.8% (inactive); in assay [5] it was 88% (inactive); in assay [6] (setting [9]) it was 90.9%; in assay [6] (setting [10]), 88%. The Her2 level in assay [2] is 104% (inactive). Further, the differential viability (reversal) in assay [6] (H69AR cells + 2 uM doxorubicin) is -2.85% (inactive). In addition, the inhibition in assay [7] is -2.82% (inactive); in assay [8], -7.67% (inactive).
As to `CCOC(=O)c1ccc(NC2OC(=O)c3ccccc32)cc1` (stereo not given), the viability is 106% in assay [1]; 106% (inactive) in assay [3]; 77.4% (inactive) in assay [4]; 91.9% (inactive) in assay [5]; 95.8% in assay [6] (setting [9]); 91.9% in assay [6] (setting [10]). In addition, the Her2 level in assay [2] was 93% (inactive). For the same molecule, the differential viability (reversal) in assay [6] (H69AR cells + 2 uM doxorubicin) was -3.92% (inactive). For the same molecule, the figures for the inhibition in assay [7] and in assay [8] were -6.89% (inactive) and 6.17% (inactive), respectively.
Regarding `CCOC(=O)c1oc2ccccc2c1CSc1nnnn1-c1ccc(OC)cc1`, the viability in assay [1] was 82.5%; in assay [3] it was 82.5% (inactive); in assay [4], 77.4% (inactive); in assay [5] it was 75% (inactive); in assay [6] (setting [9]), 73.9%; in assay [6] (setting [10]), 75%. For the same molecule, the Her2 level in assay [2] is 69% (inactive). The differential viability (reversal) in assay [6] (H69AR cells + 2 uM doxorubicin) was 1.07% (inactive). Further, the inhibition in assay [7] was -4.8% (inactive); in assay [8], 0.16% (inactive).

The record behind these values is PubChem BioAssay.
